22 molecules from ChEMBL document CHEMBL1141879, “Alkylamino derivatives of 4-aminomethylpyridine as inhibitors of copper-containing amine oxidases” (J Med Chem, 2005) can be followed below.

Series [1] in a line: Intraperitoneal lethal dose was measured in Mus musculus. The format is ADME. The following applies: ip. The essentials: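 Acute toxicity was tested in Swiss white Mus musculus. Five scaled doses were given intraperitoneally, 10 animals per dose.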
Series [2] has as its target T1, Primary amine oxidase (Pisum sativum, UniProt Q43077).
T1 sequence (Q43077 whole entry): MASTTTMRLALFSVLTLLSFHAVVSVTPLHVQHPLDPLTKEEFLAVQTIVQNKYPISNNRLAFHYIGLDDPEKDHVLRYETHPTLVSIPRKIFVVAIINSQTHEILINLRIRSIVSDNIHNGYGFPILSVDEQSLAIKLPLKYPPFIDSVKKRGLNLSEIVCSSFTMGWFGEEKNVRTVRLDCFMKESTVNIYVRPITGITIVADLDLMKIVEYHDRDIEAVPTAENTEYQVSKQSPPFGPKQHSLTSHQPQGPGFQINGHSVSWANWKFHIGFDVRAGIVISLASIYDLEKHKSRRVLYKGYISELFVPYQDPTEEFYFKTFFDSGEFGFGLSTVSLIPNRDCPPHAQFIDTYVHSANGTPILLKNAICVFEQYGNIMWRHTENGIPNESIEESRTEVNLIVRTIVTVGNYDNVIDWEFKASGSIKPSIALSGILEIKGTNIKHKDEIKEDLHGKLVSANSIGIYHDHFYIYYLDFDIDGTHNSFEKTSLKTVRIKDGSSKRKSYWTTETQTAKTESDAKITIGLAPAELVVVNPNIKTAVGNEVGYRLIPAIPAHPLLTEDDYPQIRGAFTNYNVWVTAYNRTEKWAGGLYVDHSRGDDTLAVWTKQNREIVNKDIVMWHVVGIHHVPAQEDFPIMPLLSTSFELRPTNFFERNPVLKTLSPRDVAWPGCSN
The experiment in a line: Inhibition of putrescine binding to Pea seedling amine oxidase. On the set-up: species or system Lathyrus oleraceus. The essentials:
(§1)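 Enzyme sources: BAO from commercial porcine serum; DAO porcine kidney enzyme; PSAO from homogenate of 8-day-old pea seedlings in 0.1 M phosphate pH 7.4, cleared by two centrifugations. Substrate at saturating 1 mM (benzylamine for BAO, putrescine for DAO/PSAO). Activity read as H2O2 production by 4-aminoantipyrine method. IC50 from five inhibitor concentrations, each in duplicate, averaged.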

For series [3], the target named is T2, Amine oxidase [flavin-containing] A (Rattus norvegicus, UniProt P21396).
T2 sequence (P21396 whole entry): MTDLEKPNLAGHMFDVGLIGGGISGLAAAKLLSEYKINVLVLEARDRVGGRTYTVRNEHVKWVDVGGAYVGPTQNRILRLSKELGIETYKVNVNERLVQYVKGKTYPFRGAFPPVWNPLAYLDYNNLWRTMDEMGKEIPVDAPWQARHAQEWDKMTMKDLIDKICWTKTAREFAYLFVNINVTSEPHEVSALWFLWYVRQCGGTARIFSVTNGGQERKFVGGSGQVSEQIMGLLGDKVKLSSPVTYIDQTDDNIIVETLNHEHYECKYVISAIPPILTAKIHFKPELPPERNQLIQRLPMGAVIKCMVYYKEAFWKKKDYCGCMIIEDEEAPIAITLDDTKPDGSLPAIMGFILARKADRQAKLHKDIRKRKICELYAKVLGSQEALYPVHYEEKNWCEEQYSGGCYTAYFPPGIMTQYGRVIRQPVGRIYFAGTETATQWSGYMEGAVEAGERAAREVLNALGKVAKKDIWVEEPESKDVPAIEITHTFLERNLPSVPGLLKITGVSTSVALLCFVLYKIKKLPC
The experiment in a line: Inhibitory concentration for rat liver Monoamine oxidase A using 5-hydroxytryptamine.

Series [4] has as its target T3, Peroxisomal primary amine oxidase (Pichia angusta, UniProt P12807).
T3 sequence (P12807 whole entry): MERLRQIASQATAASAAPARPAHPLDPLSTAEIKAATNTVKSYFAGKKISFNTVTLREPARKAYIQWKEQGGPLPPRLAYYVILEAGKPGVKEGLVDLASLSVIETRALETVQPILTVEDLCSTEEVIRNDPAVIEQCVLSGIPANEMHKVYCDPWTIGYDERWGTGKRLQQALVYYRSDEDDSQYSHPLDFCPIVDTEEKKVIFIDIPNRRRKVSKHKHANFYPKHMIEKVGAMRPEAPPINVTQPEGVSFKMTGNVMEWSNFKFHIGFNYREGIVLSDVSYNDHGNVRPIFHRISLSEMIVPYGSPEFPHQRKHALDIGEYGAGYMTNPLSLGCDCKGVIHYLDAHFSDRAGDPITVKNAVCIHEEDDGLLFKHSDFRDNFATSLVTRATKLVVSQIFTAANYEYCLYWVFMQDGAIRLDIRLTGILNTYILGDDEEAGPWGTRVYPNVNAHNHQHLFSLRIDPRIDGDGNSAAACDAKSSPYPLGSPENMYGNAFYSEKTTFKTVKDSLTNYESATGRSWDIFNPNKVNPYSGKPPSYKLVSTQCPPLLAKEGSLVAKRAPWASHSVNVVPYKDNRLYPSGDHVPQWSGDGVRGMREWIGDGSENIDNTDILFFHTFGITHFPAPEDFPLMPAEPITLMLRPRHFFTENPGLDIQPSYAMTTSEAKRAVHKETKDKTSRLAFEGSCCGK
As to the kind of experiment: (§2) Inhibition of beta-phenylethylamine binding to Hansenula polymorpha amine oxidase. On the set-up: species or system Ogataea angusta.

In series [5] the target is T4, Amine oxidase [flavin-containing] B (Rattus norvegicus, UniProt P19643).
T4 sequence (P19643 whole entry): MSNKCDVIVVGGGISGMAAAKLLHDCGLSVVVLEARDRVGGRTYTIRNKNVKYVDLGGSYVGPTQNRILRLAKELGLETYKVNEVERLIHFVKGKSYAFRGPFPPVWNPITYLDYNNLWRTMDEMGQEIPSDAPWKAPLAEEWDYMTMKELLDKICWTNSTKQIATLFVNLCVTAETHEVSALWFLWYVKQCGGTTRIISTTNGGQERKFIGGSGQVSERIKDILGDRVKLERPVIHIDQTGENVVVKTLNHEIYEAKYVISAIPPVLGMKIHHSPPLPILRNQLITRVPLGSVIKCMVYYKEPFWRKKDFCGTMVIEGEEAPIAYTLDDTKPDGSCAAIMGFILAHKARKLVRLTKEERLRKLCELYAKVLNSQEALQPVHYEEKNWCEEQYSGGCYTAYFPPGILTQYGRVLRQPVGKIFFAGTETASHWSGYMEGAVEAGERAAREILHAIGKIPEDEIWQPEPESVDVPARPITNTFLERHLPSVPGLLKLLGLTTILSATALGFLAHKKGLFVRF
The experiment in a line: Inhibitory concentration for rat liver Monoamine oxidase B using beta-phenylethylamine.

Series [6] addresses T3, Peroxisomal primary amine oxidase. As to the kind of experiment: Inhibition of phenylethylamine binding to Hansenula polymorpha amine oxidase. The essentials: (§3)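 Enzyme: HPAO from Hansenula polymorpha NCYC-495 grown 24 h with glucose, 1 µM CuSO4 and methylamine, then homogenized in 0.1 M phosphate pH 7.4 and centrifuged. Substrate beta-phenylethylamine at saturating 1 mM. IC50 means from five inhibitor concentrations tested in duplicate.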

The target of series [7] is T1, Primary amine oxidase. The experiment in a line: Inhibition of putrescine binding to pea seedling amine oxidase. On the set-up: species or system Lathyrus oleraceus. An outline of the steps: as §1
The target in series [8] is T3, Peroxisomal primary amine oxidase. The description is as §2. An outline of the steps:
as §3

Each structure is given as a SMILES string.

Broadly, the LD50 is the dose at which mortality reaches 50%. Higher therefore signals a less toxic substance. For orientation: IC50 means the concentration that inhibits the measured activity by half. Lower therefore signals higher potency. For the molecule `CCOc1cncc(OCC)c1CN.Cl.Cl`, the median lethal dose (LD50) in series [1] was 342 mg/kg. The concentration for half-maximal inhibition (IC50) at Primary amine oxidase [2] was 330 µM; in series [3], more than 1600 µM; in series [4] it was more than 1000 µM; in series [5] it was more than 1000 µM.

Take `CCNc1cnccc1CN`: the IC50 on Primary amine oxidase [2] is 9.3 µM; in series [3] it was 300 µM; in series [4], 87 µM; in series [5], more than 170 µM.

Turning to `CNc1cncc(N(C)C)c1CN`, the IC50 turned out to be 17 µM at Primary amine oxidase [2], 44 µM in series [3], 100 µM in series [4] and 250 µM in series [5].

Regarding `CNc1cnccc1CN`, the IC50 in series [3] was 420 µM; in series [6] it was 53 µM; in series [5] it was more than 170 µM; on Primary amine oxidase [7] it was 0.71 µM.

In series [5], `CC(C)(C)Sc1cncc(SC(C)(C)C)c1CN` came in with an IC50 of more than 1000 µM.

As to `NCc1ccncc1NC1CC1`, the IC50 is more than 100 µM in series [3], more than 1000 µM in series [4] and 90 µM in series [5].

For the molecule `Cl.Cl.NCc1c(OCCCCO)cncc1OCCCCO`, in series [1], the LD50 was more than 500 mg/kg.

For the molecule `NCc1ccncc1NC1CCCC1`, the results for the IC50 in series [3], in series [4] and in series [5] were more than 100 µM, 700 µM and more than 100 µM, respectively.

Regarding `CCSc1cncc(SCC)c1CN`, the IC50 in series [5] is more than 1000 µM.

As to `CCNc1cncc(N(C)CC)c1CN`, the half-maximal inhibitory concentration (IC50) at Primary amine oxidase [2] came out at 55 µM; in series [3], 63 µM; in series [4] it was 350 µM; in series [5], 300 µM.

Take `CCOc1cncc(OCc2ccccc2)c1CN`: the values for the IC50 in series [3] and in series [5] were 630 µM and 1000 µM, respectively.

For `NCc1ccncc1NC1CCCCCC1`, the IC50 was 1000 µM on Primary amine oxidase [2], 150 µM in series [3], more than 300 µM in series [4] and more than 100 µM in series [5].

Regarding `NCc1ccncc1N(C1CCCC1)C1CCCC1`, the results for the half-maximal inhibitory concentration (IC50) in series [3], in series [4] and in series [5] were more than 100 µM, more than 1000 µM and more than 100 µM, respectively.

Regarding `CCNc1ccccc1CN`, the half-inhibitory concentration (IC50) on Primary amine oxidase [2] is more than 100 µM; in series [5] it was more than 100 µM; in series [8], 1500 µM.

On to `CNc1cncc(NC)c1CN`, for which the half-inhibitory concentration (IC50) is 170 µM in series [3] and more than 170 µM in series [5].

In turn, `Cl.Cl.NCc1c(OCCO)cncc1OCCO.O.O.O` had an LD in series [1] of more than 600 mg/kg. Moreover, the half-inhibitory concentration (IC50) in series [3] was more than 1600 µM; in series [5], more than 1000 µM.

Take `CNc1ccccc1CN`: the 50% inhibitory concentration (IC50) at Primary amine oxidase [2] was more than 100 µM; in series [4], 750 µM; in series [5], more than 100 µM.

Take `NCc1ccncc1NC1CCCCC1`: the results for the IC50 in series [3], in series [4] and in series [5] were more than 100 µM, more than 1000 µM and more than 100 µM, respectively.

Consider `NCc1ccncc1NCC1CCCCC1`, for which the IC50 in series [3] is 95 µM; in series [4] it was 540 µM; in series [5], 70 µM.

For `CCCNc1cncc(N(C)CCC)c1CN`, the concentration for half-maximal inhibition (IC50) in series [3] came to 10 µM; in series [5], 20 µM.

Turning to `CC(C)Nc1cnccc1CN`, the IC50 in series [3] is 2200 µM; in series [4], more than 1000 µM; in series [5], 2000 µM.

With `NCc1ccncc1N`, the IC50 in series [3] and in series [5] was more than 2000 µM in each case.
